Source: PubChem
Shown are actives, neighbours in structure and some others; about 7.2% of the full set was active somewhere.
Ecoli WT expand – growth inhibitors of E. coli BW25113 wild type; growth inhibition, % at 100 µM; OD600 absorbance; 0.15% of 98,000 active; AID 710;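 active means growth inhibition above about 50% at one test dose, limit read from the data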;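 further: growth measured after 20 h incubation at 37 °C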
tolC growth inh – blocks growth of E. coli BW25113 tolC mutant | OD615 | growth inhibition, % at 10 µM (by protocol) | 2.2% of 65,000 active | AID 573;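 active means growth inhibition at or above a cutoff equal to the mean over every tested compound plus 3 SD, cut at about 60% in these data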;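 further: growth measured after 20 h incubation at 37 °C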
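Signal: optical density read at 615 nm; Assay system: E. coli ΔtolC::kan strain BW25113; Times: 20 h incubation with compound, 37 °C; Dosing: 10 µM final, single dose.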
PLAP activator – human PLAP activation; P05187; purified PLAP enzyme, luminescent substrate read-out; active compounds read high; activation fold at 20 µM; 1.2% of 96,000 active; in the data active means activation fold above about 2
Target sequence (P05187 whole entry, looked up): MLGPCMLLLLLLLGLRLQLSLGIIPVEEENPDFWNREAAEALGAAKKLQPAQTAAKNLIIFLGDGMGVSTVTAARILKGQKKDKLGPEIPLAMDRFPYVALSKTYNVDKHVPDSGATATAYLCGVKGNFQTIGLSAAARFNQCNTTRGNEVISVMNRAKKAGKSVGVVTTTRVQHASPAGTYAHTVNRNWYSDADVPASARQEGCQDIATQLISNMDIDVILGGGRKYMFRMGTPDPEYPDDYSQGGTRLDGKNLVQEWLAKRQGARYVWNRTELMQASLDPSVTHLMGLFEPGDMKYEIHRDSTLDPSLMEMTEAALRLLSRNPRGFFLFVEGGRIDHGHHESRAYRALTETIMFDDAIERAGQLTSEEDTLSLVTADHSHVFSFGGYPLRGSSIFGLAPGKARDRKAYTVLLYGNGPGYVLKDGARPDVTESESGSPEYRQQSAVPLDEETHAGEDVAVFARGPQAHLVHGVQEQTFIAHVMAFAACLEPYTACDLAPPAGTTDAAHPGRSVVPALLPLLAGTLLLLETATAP
PostGolgi yeast – growth inhibition of a yeast mutant, post-Golgi transport screen; inhibition, % at 10 µM; AID 739; post-Golgi transport phenotypic cell assay; 0.9% of 98,000 active;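 further: yeast cells grown in 1536-well plates; yeast grown about 18 h at 30C before absorbance read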
PostGolgi ctrl – inhibits growth of the yeast control strain. efflux-deficient yeast background strain, growth absorbance A615, 16 h. inhibition, % at 10 µM. 5% of 98,000 active. AID 738
Starred values were filed as active, the others as inactive; / = no result given. Unless noted, no stated cut-off is given here; in the data, active means inhibition above about 30%; inactive means the rest.

SMILES	Ecoli WT expand	tolC growth inh	PLAP activator	PostGolgi yeast	PostGolgi ctrl
O=C(Nc1ccc2c(c1)OCO2)C1CCCN(S(=O)(=O)Cc2ccccc2)C1 (stereo not drawn)	-5.0	-10.2	0.9	-4.0	42.2*
O=C(Nc1ccc2c(c1)OCCO2)C1CCN(C(=O)c2ccccc2)CC1	-1.0	/	1.3	-4.9	31.0*
COc1cc(NS(=O)(=O)c2ccc(NC(C)=O)cc2)ncn1	27.0	/	0.8	-21.8	-1.6
CCOC(=O)C(NC(=O)c1ccc(Cl)cc1Cl)(Nc1ccc(C)cc1)C(F)(F)F (stereo not drawn)	2.0	/	0.8	2.8	5.8
COc1ccc(C=Nc2cccc3c(=O)[nH][nH]c(=O)c23)c2ccccc12	-6.0	/	1.2	-4.2	7.9
O=C(Nc1ccc(N2CCN(C(=O)c3ccc(Cl)cc3)CC2)cc1)c1cc2ccccc2o1	-7.0	/	0.9	7.3	2.2
COC(=O)C(NNc1ccccc1)(NC(=O)c1cccc(F)c1)C(F)(F)F (stereo not drawn)	-4.0	/	1	-2.8	-7.2
CN1CCN(C(=O)/C(=C\c2ccccc2)c2ccccc2)CC1	-3.0	/	1.1	-2.4	5.1
CN(C(=O)c1ccc2c(c1)C(=O)N(CCC1=CCCCC1)C2=O)C1CCCCC1	-5.0	/	1.6	-0.7	34.1*
Cc1ccc(N2CC(C(=O)NCC3CCCO3)CC2=O)cc1Cl (stereo not drawn)	5.0	-10.5	1	-9.1	1.3
COC(=O)c1cc(NC(=O)C2COc3ccccc3O2)ccc1Cl (stereo not drawn)	4.0	39.8	0.7	-3.5	30.2*
Cc1nn(Cc2ccc(Cl)cc2)c(C)c1NC(=O)c1noc2c1CCCCC2	10.0	84.4*	1.6	3.6	15.0
CC(C)C(=O)N/N=C/c1ccc(OCc2ccccc2)cc1	-5.0	/	1	0.6	4.8
Cc1ccc2c(c1)c1c(n2CC(O)Cn2c(C)nc3ccccc32)/C(=N\O)CCC1 (stereo not drawn)	3.0	78.4*	1.5	-8.9	23.2
CC(C)CCn1c(SCCc2ccccc2)nc2c1c(=O)[nH]c(=O)n2C	-6.0	13.2	0.9	-7.3	35.1*
Cc1ccccc1C(=O)N1CCN(c2ccc(NC(=O)c3ccco3)cc2Cl)CC1	-10.0	22.7	1.6	2.3	29.5
CC1CCN(C(c2cccs2)c2nnnn2Cc2ccccc2)CC1 (stereo not drawn)	-5.0	/	0.7	-2.6	24.6
COC(=O)CSc1nnc(CNc2ccc(Cl)cc2)n1Cc1ccccc1	6.0	7.2	1.6	64.8*	46.0*
CC1(C)CC(=O)C=C(NCc2ccc(Cl)c(Cl)c2)C1	-3.0	/	1.2	-3.5	5.3
CCN(CC)S(=O)(=O)c1cc(C(=O)n2cccn2)c(Cl)cc1Cl	2.0	-7.3	1.2	-1.6	6.5
O=C(O)c1ccccc1C(=O)Nc1ccccc1	-1.0	-8.2	1	-0.9	40.4*
COc1cccc(C(CC(=O)Nc2cccc3ccccc23)NC(=O)c2ccccc2)c1 (stereo not drawn)	-10.0	/	1.1	-8.9	0.8
C=CCn1c(-c2cccnc2Cl)nc2cc(Cl)c(Cl)cc21	-2.0	/	1.3	-3.1	36.1*
Clc1ccc(-c2nnc3n2CCCCC3)cc1	-1.0	/	1.2	-3.9	7.6
N#Cc1cn(Cc2cccc(Cl)c2)c2ccccc12	2.0	97.1*	1.1	-3.0	23.8
SMILES	Ecoli WT expand	tolC growth inh	PLAP activator	PostGolgi yeast	PostGolgi ctrl
CC(NC(=O)CCC1COc2ccccc2O1)c1ccccc1 (stereo not drawn)	14.0	/	1.6	1.5	-7.8
Cc1cc(NC(=O)Cn2nnc3sc4c(c3c2=O)CCC(C(C)(C)C)C4)no1 (stereo not drawn)	1.0	76.0*	1.2	3.1	31.1*
CC(=NC1CC1)c1c(-c2ccccc2)[nH]n(-c2nc3ccccc3s2)c1=O	-8.0	/	1	-3.6	36.1*
COc1ccccc1N1CSC2=C(C#N)C(c3ccc(SC)cc3)CC(=O)N2C1 (stereo not drawn)	1.0	2.7	1.3	-22.9	-2.3
O=C(COc1ccc2c(c1)OCO2)NC12CC3CC(CC(C3)C1)C2	11.0	25.1	1.1	-8.7	36.4*
COC(=O)c1ccc(-n2nnnc2SCC(=O)Nc2ccccc2C(=O)OC)cc1	1.0	/	1.3	24.9	36.6*
CNC(=O)C12CCC(C)(c3nc4cc(C)c(C)cc4nc31)C2(C)C (stereo not drawn)	-6.0	/	1.6	3.5	24.7
CC(c1ccco1)N(C(=O)c1cccs1)c1ccccn1 (stereo not drawn)	-1.0	6.5	1	3.0	41.4*
Cn1c(CN2CCCC2)nc2cc(NC(=O)COc3ccc(Cl)cc3)ccc21	7.0	18.2	1.1	3.3	33.1*
OCc1nc2ccccc2n1CCCOc1ccc(Br)cc1	9.0	67.0*	1.6	0.8	45.2*
O=C(Cn1cc2c(n1)CCCC2)Nc1cc(-c2cccc(Cl)c2)no1	4.0	23.7	1.6	18.8	12.3
Cc1ccc(C)c(N2CCN(C(=O)c3ccc(CS(=O)(=O)c4ccccc4C)o3)CC2)c1	-16.0	52.0	1.5	5.3	37.7*
S=c1[nH]nc(COc2ccccc2)n1/N=C/c1ccc(Br)s1	-2.0	/	1	-1.6	30.5*
CSc1ccccc1C(=O)Nc1nccs1	4.0	/	1.3	-8.0	5.4
COc1ccccc1NC(=S)NNC(=O)c1nn(C)c(C)c1Cl	-5.0	/	2.1*	-5.1	4.2
COc1cccc(-n2nc(-c3ccnn3-c3ccc(C)cc3)c(=O)n(C)c2=O)c1	-3.0	/	1.1	3.5	7.8
CC(C)OC(=O)[C@H]1[C@H](c2ccc(Cl)cc2)[C@@](C#N)(C(N)=O)[C@@H]2C=CC(C(N)=O)=CN21	7.0	14.2	1.1	-6.8	-0.3
CCn1c(C)nc2cc(C(=O)OC(C(F)(F)C(F)F)C(F)(F)C(F)F)ccc21	-3.0	22.0	1.4	-0.2	26.5
Cc1ccc(C)c2c1[nH]c1ccc([N+](=O)[O-])cc12	-7.0	/	0.7	9.2	54.3*
Cc1ccc2c(C)nc(Nc3nc(CSc4nnc(C)s4)cc(=O)[nH]3)nc2c1	-4.0	/	1.1	-0.5	18.4
Cc1c(Cl)cccc1NC(=O)CSc1nnc(CCNC(=O)OC(C)(C)C)o1	-3.0	1.4	1.7	1.9	15.1
CC(C)c1nnc(NC(=O)c2c(O)c3cccc4c3n(c2=O)CC4)s1	/	100.0*	/	/	/
COc1ccc(S(=O)(=O)NC(CC(=O)NCc2ccco2)C(C)C)cc1 (stereo not drawn)	0.0	-7.0	1.2	-0.2	37.9*
O=C(CN(C(=O)Cn1nnc(-c2cccs2)n1)c1ccc2c(c1)OCCO2)NCc1ccccc1	-2.0	/	2.1*	-2.3	5.7
O/C(=C\Sc1nnc(Cc2ccccc2)o1)c1ccc(F)cc1	6.0	/	1.1	-17.7	-0.9
SMILES	Ecoli WT expand	tolC growth inh	PLAP activator	PostGolgi yeast	PostGolgi ctrl
CCOc1ccc(OCCN2C(=O)NC(Cc3c[nH]c4ccccc34)C2=O)cc1 (stereo not drawn)	9.0	/	1.9	-4.3	18.9
CCCc1ccc(OCc2ccc(C(=O)N3CCN(c4ccccn4)CC3)o2)c(OC)c1	-14.0	100.0*	1	7.4	71.5*
Cn1c(Cn2nnc(-c3ccccc3)n2)nnc1SCc1ccccc1Cl	1.0	/	1.1	-0.2	16.5
COC(=O)Nc1ccc(S(=O)(=O)N2CCN(C)CC2)cc1	-13.0	-12.5	1.1	4.4	-1.2
Cc1ccccc1CSc1nnc(-c2ccco2)n1Cc1ccco1	1.0	41.1	1	-0.6	39.5*
CCOC(=O)COc1c(OC)cc(Cl)cc1C1Nc2ccccc2C(=O)N1c1cccc(C)c1 (stereo not drawn)	-22.0	/	1.2	-12.2	20.3
